Data reported in ChEMBL document CHEMBL1127562, “N-substituted spirosuccinimide, spiropyridazine, spiroazetidine, and acetic acid aldose reductase inhibitors derived from isoquinoline-1,3-diones. 2” (J Med Chem, 1994).
Each block holds one compound with its values, some of them ahead of it. The source made the active and inactive calls. The rule behind the calls is not given here.

How the values were obtained:
[1] = system: Rattus norvegicus; experiment: Tested for in vivo inhibition of galactitol accumulation in the sciatic nerve of galactose-fed rats at the dose of 27.5 (mg/kg/day); type: functional
Summary of the method: (§1)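 Rats were given a 20% galactose diet for 4 days, with the test compound administered in the diet. Sciatic nerve galactitol accumulation was measured, and activity is given as % inhibition at the stated daily dose (mg/kg/day). Values are mean ± SEM, n = 6 animals; p < 0.01 unless indicated. NS means no significant inhibition of polyol accumulation.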

[2] = system: Rattus norvegicus; experiment: Tested for in vivo inhibition of galactitol accumulation in the lens of galactose-fed rats at the dose of 27.5 (mg/kg/day); type: functional, Lens of camera-type eye
[3] = system: Rattus norvegicus; experiment: Tested for in vivo inhibition of galactitol accumulation in the sciatic nerve of galactose-fed rats at the dose of 96.6 (mg/kg/day); type: functional
Summary of the method: (§2)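 Rats fed a 20% galactose diet for 4 days, with test compound given in the diet at the stated daily dose (mg/kg/day). Read-out is inhibition of galactitol (polyol) accumulation in sciatic nerve. Values are % inhibition, mean ± SEM of six animals; p < 0.01 unless marked (some p < 0.05). NS = no significant inhibition of polyol accumulation. Tolrestat was the reference standard.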

[4] = target: Aldo-keto reductase family 1 member B1 (Bos taurus) (UniProt P16116); experiment: Inhibition of aldose reductase activity in partially purified bovine lens preparation at 10e-5 M
Summary of the method: (§3)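 Partially purified bovine lens aldose reductase. Reduction of DL-glyceraldehyde substrate followed spectrophotometrically. Activity expressed as average inhibition at the tested concentrations, 1×10^-5, 1×10^-6, 1×10^-7 and 4×10^-6 M as printed; IC50 in M where given.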

[5] = system: Rattus norvegicus; experiment: Tested for in vivo inhibition of galactitol accumulation in the lens of galactose-fed rats at the dose of 48.8 (mg/kg/day); NS=Not significant; type: functional, organism-based; conditions: Lens of camera-type eye
[6] = system: Rattus norvegicus; experiment: Tested for in vivo inhibition of galactitol accumulation in the sciatic nerve of galactose-fed rats at the dose of 48.8 (mg/kg/day); type: functional; summary of the method: as §2
[7] = system: Rattus norvegicus; experiment: Tested for in vivo inhibition of galactitol accumulation in the lens of galactose-fed rats at the dose of 96.6 (mg/kg/day); NS=Not significant; type: functional, organism-based; conditions: Lens of camera-type eye
Summary of the method: (§4)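 Galactosemic rats were fed 20% galactose for 4 days, with the compound mixed into the diet. […] galactitol accumulation was measured, and activity is given as % inhibition at the stated daily dose (mg/kg/day). Values are mean ± SEM of six animals; p < 0.01 unless indicated. NS means no significant inhibition of polyol accumulation.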

[8] = system: Rattus norvegicus; experiment: Tested for in vivo inhibition of galactitol accumulation in the lens of galactose-fed rats; type: functional, organism-based; conditions: Lens of camera-type eye
[9] = target: Aldo-keto reductase family 1 member B1 (Bos taurus, UniProt P16116); experiment: Compound was tested in vitro for inhibition of aldose reductase activity in partially purified bovine lens preparation; summary of the method: as §3
[10] = system: Rattus norvegicus; experiment: Tested for in vivo inhibition of galactitol accumulation in the sciatic nerve of galactose-fed rats; type: functional, organism-based
[11] = system: Rattus norvegicus; experiment: Tested for in vivo inhibition of galactitol accumulation in the sciatic nerve of galactose-fed rats at the dose of 1.1 (mg/kg/day); type: functional; summary of the method: as §1
[12] = system: Rattus norvegicus; experiment: Tested for in vivo inhibition of galactitol accumulation in the sciatic nerve of galactose-fed rats at the dose of 27.1 (mg/kg/day); type: functional; summary of the method: as §1
[13] = system: Rattus norvegicus; experiment: Tested for in vivo inhibition of galactitol accumulation in the lens of galactose-fed rats at the dose of 1.1 (mg/kg/day); NS=Not significant; type: functional, organism-based; conditions: Lens of camera-type eye
[14] = system: Rattus norvegicus; experiment: Tested for in vivo inhibition of galactitol accumulation in the lens of galactose-fed rats at the dose of 27.1 (mg/kg/day); type: functional, Lens of camera-type eye
[15] = system: Rattus norvegicus; experiment: Tested for in vivo inhibition of galactitol accumulation in the sciatic nerve of galactose-fed rats at the dose of 0.9 (mg/kg/day); type: functional; summary of the method: as §1
[16] = system: Rattus norvegicus; experiment: Tested for in vivo inhibition of galactitol accumulation in the sciatic nerve of galactose-fed rats at the dose of 0.5 (mg/kg/day); type: functional; summary of the method: as §1
[17] = system: Rattus norvegicus; experiment: Tested for in vivo inhibition of galactitol accumulation in the sciatic nerve of galactose-fed rats at the dose of 9.5 (mg/kg/day); type: functional; summary of the method: as §2
[18] = system: Rattus norvegicus; experiment: Tested for in vivo inhibition of galactitol accumulation in the lens of galactose-fed rats at the dose of 49 (mg/kg/day); type: functional, Lens of camera-type eye
[19] = system: Rattus norvegicus; experiment: Tested for in vivo inhibition of galactitol accumulation in the lens of galactose-fed rats at the dose of 10.5 (mg/kg/day); NS=Not significant; type: functional, organism-based; conditions: Lens of camera-type eye
[20] = system: Rattus norvegicus; experiment: Tested for in vivo inhibition of galactitol accumulation in the sciatic nerve of galactose-fed rats at the dose of 49 (mg/kg/day); type: functional; summary of the method: as §2
[21] = system: Rattus norvegicus; experiment: Tested for in vivo inhibition of galactitol accumulation in the sciatic nerve of galactose-fed rats at the dose of 93.6 (mg/kg/day); type: functional; summary of the method: as §2
[22] = system: Rattus norvegicus; experiment: Tested for in vivo inhibition of galactitol accumulation in the sciatic nerve of galactose-fed rats at the dose of 49.3 (mg/kg/day); type: functional; summary of the method: as §2
[23] = system: Rattus norvegicus; experiment: Tested for in vivo inhibition of galactitol accumulation in the lens of galactose-fed rats at the dose of 93.6 (mg/kg/day); NS=Not significant; type: functional, organism-based; conditions: Lens of camera-type eye; summary of the method: as §4
[24] = system: Rattus norvegicus; experiment: Tested for in vivo inhibition of galactitol accumulation in the lens of galactose-fed rats at the dose of 49.3 (mg/kg/day); NS=Not significant; type: functional, organism-based; conditions: Lens of camera-type eye
[25] = system: Rattus norvegicus; experiment: Tested for in vivo inhibition of galactitol accumulation in the sciatic nerve of galactose-fed rats at the dose of 9.8 (mg/kg/day); type: functional; summary of the method: as §2
[26] = system: Rattus norvegicus; experiment: Tested for in vivo inhibition of galactitol accumulation in the sciatic nerve of galactose-fed rats at the dose of 55.4 (mg/kg/day); type: functional; summary of the method: as §2

EC50 [8]: 10 mg/kg/day | IC50 [9]: 0.023 µM
SMILES: O=C1CC2(C(=O)N1)C(=O)N(Cc1ccc(Br)cc1F)C(=O)c1ccccc12 (configuration not stated)
ED50 [10]: 0.3 mg/kg/day

inhibition [4]: inactive
SMILES: CC(C)=NN1C(=O)CC2(C(=O)N(Cc3ccc(Br)cc3F)C(=O)c3ccc(F)cc32)C1=O (configuration not stated)
Inhibition [11]: 47% | Inhibition [12]: 84% | inhibition [13]: inactive | Inhibition [14]: 58%

inhibition [4]: inactive
SMILES: CCN1C(=O)CC2(C1=O)C(=O)N(Cc1ccc(Br)cc1F)C(=O)c1ccccc12 (configuration not stated)
Inhibition [15]: 65% | Inhibition [16]: 37%

inhibition [4]: inactive
SMILES: CN1C(=O)CC2(C1=O)C(=O)N(Cc1ccc(Cl)cc1)C(=O)c1ccccc12 (configuration not stated)
Inhibition [25]: 35%

inhibition [4]: inactive
SMILES: CN1C(=O)CC2(C(=O)N(Cc3ccc(Br)cc3F)C(=O)c3ccccc32)C(=O)N1C (configuration not stated)
Inhibition [26]: 76%

The next lines start with the compound.

SMILES: CN1C(=O)c2ccc(Br)cc2C2(CC(=O)N2)C1=O (configuration not stated)
Inhibition [1]: 54% | Inhibition [2]: 36%

SMILES: COC(=O)NC(=O)CC1C(=O)N(Cc2nc3cc(C(F)(F)F)ccc3s2)C(=O)c2ccccc21 (configuration not stated)
Inhibition [3]: 73% | inhibition [4]: 95% | NS [5]: inactive | Inhibition [6]: 61% | inhibition [7]: inactive

SMILES: CN1C(=O)CC2(C1=O)C(=O)N(Cc1nc3cc(C(F)(F)F)ccc3s1)C(=O)c1ccccc12 (configuration not stated)
Inhibition [17]: 82% | inhibition [4]: inactive

SMILES: CN1C(=O)c2ccc(Cl)cc2C2(CC(=O)N2)C1=O (configuration not stated)
Inhibition [18]: 66% | inhibition [19]: inactive | Inhibition [20]: 87%

SMILES: COC(=O)NC(=O)CC1C(=O)N(Cc2nc3cc(C(F)(F)F)ccc3s2)C(=O)c2ccc(F)cc21 (configuration not stated)
Inhibition [21]: 59% | Inhibition [22]: 39% | inhibition [4]: 83% | inhibition [23]: inactive | inhibition [24]: inactive
